ChEMBL document CHEMBL1152865, “Synthesis and antimycobacterial activities of novel 6-nitroquinolone-3-carboxylic acids” (Eur J Med Chem, 2009)
In brackets after ≈: the same amount, converted by molar mass.

Columns and labels:
[1] = tested on: Mycobacterium tuberculosis; experiment: Antibacterial activity against Mycobacterium tuberculosis H37Rv by agar dilution method; format: functional
How it was run: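 Agar dilution in Middlebrook 7H11 agar supplemented with OADC, following an approach similar to NCCLS guidance. MIC determined in duplicate.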

[2] = tested on: Mycolicibacterium smegmatis; experiment: Antibacterial activity against Mycobacterium smegmatis ATCC 14468 by agar dilution method; format: functional
How it was run: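 Agar dilution on Middlebrook 7H11 agar with OADC supplement, following an NCCLS-type procedure; MIC read in duplicate.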

[3] = Inhibition of Mycobacterium smegmatis DNA gyrase assessed as inhibition of relaxed circular pUC18 supercoiling activity by agarose gel electrophoresis; set-up: species or system Mycolicibacterium smegmatis
How it was run: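 Gyrase purified from M. smegmatis, pre-incubated with compound in DMSO. Then 400 ng relaxed pUC18 added in 35 mM Tris-HCl pH 7.5, 5 mM MgCl2, 25 mM potassium glutamate, 2 mM spermidine, 2 mM ATP, BSA, yeast tRNA and 5% glycerol. Incubated 30 min at 37 °C; read-out by agarose gel electrophoresis. Ciprofloxacin and 5% DMSO reactions run as controls.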

[4] = Cytotoxicity against african green monkey Vero cells after 72 hrs by MTT assay; format: cell-based; details: chlorocebus sabaeus
How it was run: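 Cells exposed to compound for 72 h; viability from cellular MTT conversion to formazan; CC50 derived.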

[5] = tested on: Mus musculus; experiment: Phototoxicity in Swiss albino mouse exposed to 4 hrs of 18 J/cm'2 UV light irradiation assessed as ear thickness at 140 mg/kg, po after 96 hrs; format: organism-based; set-up: dose 140 mg/kg, route oral; details: in vivo
How it was run: (§1)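 Female Swiss albino mice about 2 months old, 20-25 g, fasted at least 18 h, six per group. Single oral gavage of 140 mg/kg; vehicle 0.5% aqueous sodium carboxymethylcellulose at 10 ml/kg; lomefloxacin HCl 140 mg/kg as positive control. UVA for 4 h (about 18 J/cm²) from dosing. Both ears scored for erythema, edema and thickness pre-dose, at 4 h, and at about 24, 48, 72 and 96 h.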

[6] = tested on: Mus musculus; experiment: Phototoxicity in Swiss albino mouse exposed to 4 hrs of 18 J/cm'2 UV light irradiation assessed as erythema at 140 mg/kg, po; format: organism-based; set-up: dose 140 mg/kg, route oral; details: in vivo; how it was run: as §1
[7] = tested on: Mus musculus; experiment: Phototoxicity in Swiss albino mouse assessed as erythema at 140 mg/kg, po after 4 hrs of 18 J/cm'2 UV light irradiation; format: organism-based; set-up: dose 140 mg/kg, route oral; details: in vivo; how it was run: as §1
[8] = tested on: Mus musculus; experiment: Phototoxicity in Swiss albino mouse exposed to 4 hrs of 18 J/cm'2 UV light irradiation assessed as erythema at 140 mg/kg, po after 24 hrs; format: organism-based; set-up: dose 140 mg/kg, route oral; details: in vivo; how it was run: as §1
[9] = tested on: Mus musculus; experiment: Phototoxicity in Swiss albino mouse exposed to 4 hrs of 18 J/cm'2 UV light irradiation assessed as erythema at 140 mg/kg, po after 48 hrs; format: organism-based; set-up: dose 140 mg/kg, route oral; details: in vivo; how it was run: as §1
[10] = tested on: Mus musculus; experiment: Phototoxicity in Swiss albino mouse exposed to 4 hrs of 18 J/cm'2 UV light irradiation assessed as erythema at 140 mg/kg, po after 96 hrs; format: organism-based; set-up: dose 140 mg/kg, route oral; details: in vivo; how it was run: as §1
[11] = tested on: Mus musculus; experiment: Phototoxicity in Swiss albino mouse exposed to 18 J/cm'2 UV light irradiation assessed as ear thickness at 140 mg/kg, po; format: organism-based; set-up: dose 140 mg/kg, route oral; details: in vivo; how it was run: as §1
[12] = tested on: Mus musculus; experiment: Phototoxicity in Swiss albino mouse assessed as ear thickness at 140 mg/kg, po measured after 4 hrs of 18 J/cm'2 UV light irradiation; format: organism-based; set-up: dose 140 mg/kg, route oral; details: in vivo; how it was run: as §1
[13] = tested on: Mus musculus; experiment: Phototoxicity in Swiss albino mouse exposed to 4 hrs of 18 J/cm'2 UV light irradiation assessed as ear thickness at 140 mg/kg, po after 24 hrs; format: organism-based; set-up: dose 140 mg/kg, route oral; details: in vivo; how it was run: as §1
[14] = tested on: Mus musculus; experiment: Phototoxicity in Swiss albino mouse exposed to 4 hrs of 18 J/cm'2 UV light irradiation assessed as ear thickness at 140 mg/kg, po after 48 hrs; format: organism-based; set-up: dose 140 mg/kg, route oral; details: in vivo; how it was run: as §1
[15] = tested on: Mus musculus; experiment: Phototoxicity in Swiss albino mouse exposed to 4 hrs of 18 J/cm'2 UV light irradiation assessed as ear thickness at 140 mg/kg, po after 72 hrs; format: organism-based; set-up: dose 140 mg/kg, route oral; details: in vivo; how it was run: as §1

Row | SMILES | MIC [1] | MIC [2] | IC50 [3] | further results
1 | CC(C)(C)NC(=O)C1c2ccccc2CCN1c1cc2c(cc1[N+](=O)[O-])c(=O)c(C(=O)O)cn2-c1ccc(F)cc1 (centres undefined) | 5.6 µM (≈ 3.13 µg/mL) | 22.4 µM (≈ 12.5 µg/mL) |  | 
2 | CC1CN(c2cc3c(cc2[N+](=O)[O-])c(=O)c(C(=O)O)cn3C2CC2)CC(C)O1 (centres undefined) | 2.01 µM (≈ 0.779 µg/mL) | 8.08 µM (≈ 3.13 µg/mL) |  | 
3 | CC(C)(C)n1cc(C(=O)O)c(=O)c2cc([N+](=O)[O-])c(N3CCN(C(=O)C4COc5ccccc5O4)CC3)cc21 (centres undefined) | 5.83 µM (≈ 3.13 µg/mL) | 23.3 µM (≈ 12.5 µg/mL) |  | 
4 | CN1CCN(c2cc3c(cc2[N+](=O)[O-])c(=O)c(C(=O)O)cn3C(C)(C)C)CC1c1ccccc1 (centres undefined) | 16.1 µM (≈ 7.47 µg/mL) | 64.4 µM (≈ 29.9 µg/mL) |  | 
5 | O=C(O)c1cn(C2CC2)c2cc(N3CCN(C(=O)C4COc5ccccc5O4)CC3)c([N+](=O)[O-])cc2c1=O (centres undefined) | 2.99 µM (≈ 1.56 µg/mL) | 12 µM (≈ 6.25 µg/mL) |  | 
6 | COc1ccc(CC2C3=C(CCCC3)CCN2c2cc3c(cc2[N+](=O)[O-])c(=O)c(C(=O)O)cn3C(C)(C)C)cc1 (centres undefined) | 5.74 µM (≈ 3.13 µg/mL) | 22.9 µM (≈ 12.5 µg/mL) |  | 
7 | CC(C)(C)n1cc(C(=O)O)c(=O)c2cc([N+](=O)[O-])c(N3CCC4(CC3)OCCO4)cc21 | 7.45 µM (≈ 3.21 µg/mL) | 29 µM (≈ 12.5 µg/mL) |  | 
8 | O=C(O)c1cn(-c2ccc(F)cc2)c2cc(N3CCN(C(c4ccccc4)c4ccc(Cl)cc4)CC3)c([N+](=O)[O-])cc2c1=O (centres undefined) | 10.2 µM (≈ 6.25 µg/mL) | 40.8 µM (≈ 25 µg/mL) |  | 
9 | CC1CN(c2cc3c(cc2[N+](=O)[O-])c(=O)c(C(=O)O)cn3C(C)(C)C)CC(C)O1 (centres undefined) | 7.76 µM (≈ 3.13 µg/mL) | 31 µM (≈ 12.5 µg/mL) |  | 
10 | CC(C)(C)n1cc(C(=O)O)c(=O)c2cc([N+](=O)[O-])c(N3CCN(C(=O)c4ccco4)CC3)cc21 | 6.68 µM (≈ 3.13 µg/mL) | 13.3 µM (≈ 6.25 µg/mL) | 30 µg/mL (≈ 64 µM) | 
11 | O=C(O)c1cn(C2CC2)c2cc(N3CCN(C(c4ccccc4)c4ccc(Cl)cc4)CC3)c([N+](=O)[O-])cc2c1=O (centres undefined) | 5.59 µM (≈ 3.12 µg/mL) | 5.59 µM (≈ 3.12 µg/mL) |  | 
12 | O=C(O)c1cn(-c2ccc(F)cc2)c2cc(N3CCN(C(=O)C4COc5ccccc5O4)CC3)c([N+](=O)[O-])cc2c1=O (centres undefined) | 2.72 µM (≈ 1.56 µg/mL) | 10.9 µM (≈ 6.25 µg/mL) | 30 µg/mL (≈ 52.2 µM) | CC50 at 72 h [4]: 54.4 µM
13 | O=C(O)c1cn(C2CC2)c2cc(N3CCC(N4CCCCC4)CC3)c([N+](=O)[O-])cc2c1=O | 0.43 µM (≈ 0.189 µg/mL) | 1.77 µM (≈ 0.78 µg/mL) | 20 µg/mL (≈ 45.4 µM) | Activity [5]: 0.28 mm; Activity [6]: Non-toxic; Activity [7]: Non-toxic; Activity [8]: Non-toxic; Activity [9]: Non-toxic; Activity [10]: Non-toxic; CC50 at 72 h [4]: 142 µM; Activity [11]: 0.24 mm; Activity [12]: 0.26 mm; Activity [13]: 0.26 mm; Activity [14]: 0.26 mm; Activity [15]: 0.29 mm
14 | CC1CN(c2cc3c(cc2[N+](=O)[O-])c(=O)c(C(=O)O)cn3-c2ccc(F)cc2)CC(C)O1 (centres undefined) | 3.53 µM (≈ 1.56 µg/mL) | 14.2 µM (≈ 6.25 µg/mL) | 20 µg/mL (≈ 45.3 µM) | CC50 at 72 h [4]: 70.8 µM
15 | CC(C)(C)n1cc(C(=O)O)c(=O)c2cc([N+](=O)[O-])c(N3CCC(N4CCCCC4)CC3)cc21 | 6.86 µM (≈ 3.13 µg/mL) | 27.4 µM (≈ 12.5 µg/mL) |  | 
16 | CC(C)(C)NC(=O)C1c2ccccc2CCN1c1cc2c(cc1[N+](=O)[O-])c(=O)c(C(=O)O)cn2C(C)(C)C (centres undefined) | 12 µM (≈ 6.25 µg/mL) | 24 µM (≈ 12.5 µg/mL) |  | 
17 | CC(C)(C)NC(=O)C1c2ccccc2CCN1c1cc2c(cc1[N+](=O)[O-])c(=O)c(C(=O)O)cn2C1CC1 (centres undefined) | 1.55 µM (≈ 0.782 µg/mL) | 3.09 µM (≈ 1.56 µg/mL) | 30 µg/mL (≈ 59.5 µM) | 
18 | O=C(O)c1cn(C2CC2)c2cc(N3CCN(C(=O)c4ccco4)CC3)c([N+](=O)[O-])cc2c1=O | 0.69 µM (≈ 0.312 µg/mL) | 1.39 µM (≈ 0.629 µg/mL) | 30 µg/mL (≈ 66.3 µM) | CC50 at 72 h [4]: 111 µM
19 | CC(C)(C)n1cc(C(=O)O)c(=O)c2cc([N+](=O)[O-])c(N3CCN(C(c4ccccc4)c4ccc(Cl)cc4)CC3)cc21 (centres undefined) | 5.44 µM (≈ 3.13 µg/mL) | 10.9 µM (≈ 6.25 µg/mL) | 30 µg/mL (≈ 52.2 µM) | 
20 | O=C(O)c1cn(C2CC2)c2cc(N3CCC(n4c(=O)[nH]c5cc(Cl)ccc54)CC3)c([N+](=O)[O-])cc2c1=O | 1.49 µM (≈ 0.781 µg/mL) | 2.97 µM (≈ 1.56 µg/mL) | 20 µg/mL (≈ 38.2 µM) | 
21 | O=C(O)c1cn2c(n1)CN(c1cc3c(cc1[N+](=O)[O-])c(=O)c(C(=O)O)cn3-c1ccc(F)cc1)CC2 | 12.7 µM (≈ 6.25 µg/mL) | 50.7 µM (≈ 25 µg/mL) |  | 
22 | O=C(O)c1cn(-c2ccc(F)cc2)c2cc(N3CCN(C(=O)c4ccco4)CC3)c([N+](=O)[O-])cc2c1=O | 6.18 µM (≈ 3.13 µg/mL) | 24.7 µM (≈ 12.5 µg/mL) |  | 
23 | O=C(O)c1cn(-c2ccc(F)cc2)c2cc(N3CCSCC3)c([N+](=O)[O-])cc2c1=O | 14.6 µM (≈ 6.25 µg/mL) | 29.1 µM (≈ 12.5 µg/mL) |  | 
